Experimental data: ChEMBL document CHEMBL4118273, “Design, Synthesis, and Biological Evaluation of Pyrimido[4,5- d]pyrimidine-2,4(1 H,3 H)-diones as Potent and Selective Epidermal Growth Factor Receptor (EGFR) Inhibitors against L858R/T790M Resistance Mutation” (J Med Chem, 2018); call rule not given here
pIC50: −log10 of the molar value. Converted amounts (≈) assume the structure as drawn.

Assays:
[1] = target: T1, Epidermal growth factor receptor (Homo sapiens, UniProt P00533); test: Inhibition of wild type EGFR phosphorylation in EGF-stimulated human A431 cells up to 1000 nM by Western blot method
T1 sequence (P00533 whole entry): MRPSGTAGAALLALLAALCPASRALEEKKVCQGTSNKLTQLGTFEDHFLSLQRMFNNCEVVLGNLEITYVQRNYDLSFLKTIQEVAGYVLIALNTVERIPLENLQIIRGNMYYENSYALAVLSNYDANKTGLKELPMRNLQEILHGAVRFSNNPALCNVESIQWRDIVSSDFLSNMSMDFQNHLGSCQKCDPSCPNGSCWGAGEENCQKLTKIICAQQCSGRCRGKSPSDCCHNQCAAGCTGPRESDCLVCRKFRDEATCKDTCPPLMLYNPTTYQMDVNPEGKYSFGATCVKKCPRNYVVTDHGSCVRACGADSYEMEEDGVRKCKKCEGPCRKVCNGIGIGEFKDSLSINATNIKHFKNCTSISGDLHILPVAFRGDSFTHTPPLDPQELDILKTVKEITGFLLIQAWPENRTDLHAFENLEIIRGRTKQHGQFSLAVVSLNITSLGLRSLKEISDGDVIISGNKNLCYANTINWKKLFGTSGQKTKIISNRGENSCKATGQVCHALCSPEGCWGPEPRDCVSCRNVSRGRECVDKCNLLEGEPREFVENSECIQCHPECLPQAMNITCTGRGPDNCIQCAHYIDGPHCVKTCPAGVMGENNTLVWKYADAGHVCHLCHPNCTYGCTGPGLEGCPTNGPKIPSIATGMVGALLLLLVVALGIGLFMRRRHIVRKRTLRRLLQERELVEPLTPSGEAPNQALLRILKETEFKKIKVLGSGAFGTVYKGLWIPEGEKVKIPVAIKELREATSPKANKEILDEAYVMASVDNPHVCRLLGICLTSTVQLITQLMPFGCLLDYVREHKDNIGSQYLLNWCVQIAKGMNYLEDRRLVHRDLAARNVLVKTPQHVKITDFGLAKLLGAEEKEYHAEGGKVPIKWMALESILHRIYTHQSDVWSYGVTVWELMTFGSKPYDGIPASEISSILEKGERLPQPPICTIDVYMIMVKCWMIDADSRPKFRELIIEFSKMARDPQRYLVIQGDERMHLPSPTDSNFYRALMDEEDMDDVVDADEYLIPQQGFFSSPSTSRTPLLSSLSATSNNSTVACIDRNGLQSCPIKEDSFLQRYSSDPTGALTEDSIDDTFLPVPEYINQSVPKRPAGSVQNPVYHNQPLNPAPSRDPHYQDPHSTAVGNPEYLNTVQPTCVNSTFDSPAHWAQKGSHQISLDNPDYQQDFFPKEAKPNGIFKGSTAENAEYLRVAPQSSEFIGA
Method in brief: (§1)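 A431 cells lysed in Tris-HCl pH 6.8 buffer with DTT, SDS and glycerol; equal protein amounts resolved on 8% SDS-PAGE, transferred to nitrocellulose and probed for p-EGFR (Y1068), total EGFR, p-AKT (Ser473), total AKT and GAPDH.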

Mus musculus [2] = test: Toxicity in Balb/c mouse xenografted with human NCI-H1975 cells assessed as mortality at 50 mg/kg/day, po once daily for 14 days measured every 2 to 3 days during compound dosing; format: organism-based; settings: in vivo
Mus musculus [3] = test: Toxicity in Balb/c mouse xenografted with human NCI-H1975 cells assessed as body weight loss at 50 mg/kg/day, po once daily for 14 days measured every 2 to 3 days during compound dosing; format: organism-based; settings: in vivo
Method in brief: (§2)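 A431 or H1975 cells were grown in RPMI-1640 with 10% FBS, and about 2 × 10^6 cells were implanted subcutaneously in the right flank of 4–6-week-old BALB/c mice. At 200–400 mm³, mice were randomized to vehicle or treated groups (n = 6). Dosing was oral, once daily, for 14 days. Body weights were recorded every 2–3 days.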

[4] = AUC (0 to t) in ICR mouse at 10 mg/kg, po by LC-MS/MS analysis; format: ADME, organism-based; settings: in vivo
[5] = Cmax in ICR mouse at 1 mg/kg, iv by LC-MS/MS analysis; format: ADME, organism-based; set-up: dose 1 mg/kg, route intravenous; settings: in vivo
[6] = target: T1, Epidermal growth factor receptor; test: Inhibition of wild type EGFR in EGF-stimulated human A431 cells assessed as reduction in Akt phosphorylation at Ser-473 residue up to 1000 nM by Western blot method; method in brief: as §1
[7] = Clearance in ICR mouse at 1 mg/kg, iv by LC-MS/MS analysis; format: ADME, organism-based; settings: in vivo
[8] = AUC (0 to infinity) in ICR mouse at 10 mg/kg, po by LC-MS/MS analysis; format: ADME, organism-based; set-up: dose 10 mg/kg, route oral, time infinity; settings: in vivo
[9] = target: Epidermal growth factor receptor (Homo sapiens, UniProt P00533, L858R/T790M); test: Inhibition of recombinant human GST-tagged EGFR L858R/T790M double mutant expressed in baculovirus expression system using Poly(Glu,Tyr)4:1 as substrate after 1 hr by ELISA
Chain of Epidermal growth factor receptor (Homo sapiens, UniProt P00533, L858R/T790M) (P00533 25-1210 T790M/L858R limits assumed): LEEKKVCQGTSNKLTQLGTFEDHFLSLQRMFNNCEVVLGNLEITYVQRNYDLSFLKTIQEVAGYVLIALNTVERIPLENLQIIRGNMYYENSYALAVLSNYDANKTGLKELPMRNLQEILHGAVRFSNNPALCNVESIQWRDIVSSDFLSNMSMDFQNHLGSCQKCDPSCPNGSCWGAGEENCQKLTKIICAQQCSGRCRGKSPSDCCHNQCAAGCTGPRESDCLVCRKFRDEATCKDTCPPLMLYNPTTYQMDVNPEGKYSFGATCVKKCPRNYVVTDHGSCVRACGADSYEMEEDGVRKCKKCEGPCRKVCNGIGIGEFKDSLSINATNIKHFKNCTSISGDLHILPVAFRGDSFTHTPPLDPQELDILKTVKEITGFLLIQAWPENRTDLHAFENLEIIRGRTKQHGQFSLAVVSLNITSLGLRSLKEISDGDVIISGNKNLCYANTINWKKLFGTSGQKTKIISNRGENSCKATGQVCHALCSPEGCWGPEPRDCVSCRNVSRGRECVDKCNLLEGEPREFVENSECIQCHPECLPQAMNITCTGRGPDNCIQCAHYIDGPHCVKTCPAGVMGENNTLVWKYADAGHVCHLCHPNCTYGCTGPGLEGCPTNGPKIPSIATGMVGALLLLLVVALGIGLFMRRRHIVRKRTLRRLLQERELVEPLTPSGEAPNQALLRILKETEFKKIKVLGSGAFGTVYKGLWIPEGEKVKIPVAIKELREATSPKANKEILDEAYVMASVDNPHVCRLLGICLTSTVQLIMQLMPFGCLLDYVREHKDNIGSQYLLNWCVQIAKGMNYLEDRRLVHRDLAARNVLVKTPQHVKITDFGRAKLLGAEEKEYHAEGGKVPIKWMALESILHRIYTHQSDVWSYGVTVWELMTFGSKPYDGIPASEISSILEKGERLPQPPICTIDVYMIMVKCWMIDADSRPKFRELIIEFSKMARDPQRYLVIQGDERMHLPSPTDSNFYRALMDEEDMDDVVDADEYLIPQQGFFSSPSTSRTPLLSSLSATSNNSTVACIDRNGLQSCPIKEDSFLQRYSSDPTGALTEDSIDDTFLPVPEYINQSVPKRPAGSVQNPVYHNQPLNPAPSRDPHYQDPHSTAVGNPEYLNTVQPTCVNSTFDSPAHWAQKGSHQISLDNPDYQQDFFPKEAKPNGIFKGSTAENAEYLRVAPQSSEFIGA

Mus musculus [10] = test: Toxicity in Balb/c mouse xenografted with human A431 cells assessed as body weight loss at 50 mg/kg/day, po once daily for 14 days measured every 2 to 3 days during compound dosing; format: organism-based; settings: in vivo; method in brief: as §2
[11] = Aqueous solubility in pH 7.4 PBS buffer by UV-Visible spectrophotometric method; format: physicochemical
Method in brief: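 Solubility determined in 0.1 M PBS, pH 7.4, by UV-visible spectrophotometry.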

[12] = Apparent permeability from apical to basolateral side in MDCK2 cells at 2 uM after 2.5 hrs by LC-MS/MS method; format: ADME, cell-based, Canis lupus familiaris, MDCK-II; settings: dog, MDCK
Homo sapiens [13] = species on record: Homo sapiens; test: Selectivity index, ratio of IC50 for human A431 cells harboring wild type EGFR to IC50 for human NCI-H1975 cells harboring EGFR L858R/T790M double mutant
Method in brief: (§3)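 Cell growth inhibition measured by sulforhodamine B colorimetric assay in H1975 (EGFR L858R/T790M) and A431 (overexpressed wild-type EGFR) cells; IC50 values are means ± SD of at least three independent determinations. Selectivity is taken as the A431:H1975 IC50 ratio.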

Homo sapiens [14] = species on record: Homo sapiens; test: Selectivity ratio of IC50 for recombinant human GST-tagged EGFR (668 to 1210 residues) expressed in baculovirus expression system to IC50 for recombinant human GST-tagged EGFR L858R/T790M double mutant expressed in baculovirus expression system
Method in brief: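 ELISA-based EGFR tyrosine kinase assay run on wild-type and L858R/T790M enzymes. IC50 values come from at least three independent determinations, reported as means ± SD. Selectivity is the wild-type IC50 divided by the L858R/T790M IC50.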

Cytochrome P450 2C9 = Cytochrome P450 2C9 (Homo sapiens, UniProt P11712); test: Inhibition of human CYP2C9 (unknown origin); format: ADME
Chain of Cytochrome P450 2C9 (P11712 whole entry): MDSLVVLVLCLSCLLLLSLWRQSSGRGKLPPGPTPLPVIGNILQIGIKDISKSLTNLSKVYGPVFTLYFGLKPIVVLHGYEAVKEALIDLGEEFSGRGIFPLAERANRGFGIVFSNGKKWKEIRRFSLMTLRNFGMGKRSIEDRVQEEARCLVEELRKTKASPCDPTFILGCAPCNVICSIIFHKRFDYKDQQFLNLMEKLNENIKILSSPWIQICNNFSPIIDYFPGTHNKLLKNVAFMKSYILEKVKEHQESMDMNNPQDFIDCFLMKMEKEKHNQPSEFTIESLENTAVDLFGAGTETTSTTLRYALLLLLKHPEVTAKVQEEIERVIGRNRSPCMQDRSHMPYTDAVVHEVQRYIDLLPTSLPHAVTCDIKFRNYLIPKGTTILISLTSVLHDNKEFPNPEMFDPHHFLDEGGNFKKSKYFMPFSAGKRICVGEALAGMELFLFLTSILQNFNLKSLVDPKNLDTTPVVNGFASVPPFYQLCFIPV

[15] = Half life in ICR mouse at 10 mg/kg, po by LC-MS/MS analysis; format: ADME, organism-based; settings: in vivo
[16] = Half life in human liver microsomes at 0.1 uM after 60 mins in presence of NADPH by LC-MS/MS analysis; format: ADME, microsome
Method in brief: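 Human or mouse liver microsomes (0.33 mg/mL protein) in 0.1 M Tris/HCl pH 7.4 with 5 mM MgCl2, 1 mM NADPH, 0.01% DMSO and 0.005% BSA; test compound at 0.1 µM final, 37 °C for 60 min. Aliquots at 0, 7, 17, 30 and 60 min quenched by methanol precipitation, centrifuged and analysed by LC-MS/MS.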

Mus musculus [17] = test: Toxicity in Balb/c mouse xenografted with human A431 cells assessed as mortality at 50 mg/kg/day, po once daily for 14 days measured every 2 to 3 days during compound dosing; format: organism-based; settings: in vivo
[18] = target: T1, Epidermal growth factor receptor; test: Inhibition of recombinant human GST-tagged EGFR (668 to 1210 residues) expressed in baculovirus expression system using Poly(Glu,Tyr)4:1 as substrate after 1 hr by ELISA
[19] = Apparent volume of distribution in ICR mouse at 1 mg/kg, iv by LC-MS/MS analysis; format: ADME, organism-based; settings: in vivo, read-out: Vz
Cytochrome P450 1A2 = target: T2, Cytochrome P450 1A2 (Homo sapiens, UniProt P05177); test: Inhibition of human CYP1A2 (unknown origin); format: ADME
T2 sequence (P05177 whole entry): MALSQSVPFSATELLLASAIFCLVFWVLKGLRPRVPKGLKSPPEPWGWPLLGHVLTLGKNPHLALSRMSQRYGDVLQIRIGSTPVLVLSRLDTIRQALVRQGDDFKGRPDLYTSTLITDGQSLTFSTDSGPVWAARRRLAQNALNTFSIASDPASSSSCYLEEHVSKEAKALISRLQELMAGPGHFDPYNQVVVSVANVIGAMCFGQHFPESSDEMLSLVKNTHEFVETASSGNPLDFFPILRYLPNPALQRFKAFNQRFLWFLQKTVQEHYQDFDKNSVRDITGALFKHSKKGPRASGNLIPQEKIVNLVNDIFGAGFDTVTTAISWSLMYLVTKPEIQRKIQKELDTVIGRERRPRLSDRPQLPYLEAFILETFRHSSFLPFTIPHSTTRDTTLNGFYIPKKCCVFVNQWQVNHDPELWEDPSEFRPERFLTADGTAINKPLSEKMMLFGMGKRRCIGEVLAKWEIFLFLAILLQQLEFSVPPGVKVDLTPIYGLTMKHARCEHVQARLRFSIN

Cytochrome P450 3A4 = Cytochrome P450 3A4 (Homo sapiens, UniProt P08684); test: Inhibition of human CYP3A4 (unknown origin); format: ADME
Chain of Cytochrome P450 3A4 (P08684 whole entry): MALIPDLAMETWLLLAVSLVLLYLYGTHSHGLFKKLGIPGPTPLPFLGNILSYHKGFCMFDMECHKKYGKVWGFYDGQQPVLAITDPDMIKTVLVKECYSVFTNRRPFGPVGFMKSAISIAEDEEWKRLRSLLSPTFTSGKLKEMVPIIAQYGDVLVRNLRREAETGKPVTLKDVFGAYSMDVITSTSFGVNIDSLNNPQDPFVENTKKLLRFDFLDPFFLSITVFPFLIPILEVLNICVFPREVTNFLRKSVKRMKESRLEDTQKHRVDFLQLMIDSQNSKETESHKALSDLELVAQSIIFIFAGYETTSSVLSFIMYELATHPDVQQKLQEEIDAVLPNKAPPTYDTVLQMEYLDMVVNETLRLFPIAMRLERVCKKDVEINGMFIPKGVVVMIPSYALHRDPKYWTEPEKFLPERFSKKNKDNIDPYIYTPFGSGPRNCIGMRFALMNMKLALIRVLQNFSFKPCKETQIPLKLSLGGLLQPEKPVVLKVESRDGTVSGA

[20] = AUC (0 to infinity) in ICR mouse at 1 mg/kg, iv by LC-MS/MS analysis; format: ADME, organism-based; set-up: dose 1 mg/kg, route intravenous, time infinity; settings: in vivo
NCI-H1975 = test: Antiproliferative activity against human NCI-H1975 cells harboring EGFR L858R/T790M double mutant after 72 hrs by SRB assay; format: functional, cell-based; settings: NCI-H1975, 72 h; method in brief: as §3

SMILES: C=CC(=O)Nc1cccc(-n2c(=O)n(C(C)C)c(=O)c3cnc(Nc4ccc(N5CCN(C)CC5)cc4OC)nc32)c1
- inhibition (INH) [1]: Not Active
- Activity (Mus musculus [2]): Non-Toxic
- Activity (Mus musculus [3]): Non-Toxic
- AUC(0-t) [4]: 0.65 µg·h/mL
- Cmax [5]: 0.311 µg/mL
- inhibition (INH) [6]: Not Active
- clearance [7]: 5.37 L/h/kg
- AUC(0-inf) [8]: 0.658 µg·h/mL
- pIC50 [9]: 9.52
- Activity (Mus musculus [10]): Non-Toxic
- solubility [11]: 0.262 mg/mL (≈ 459 µM)
- Papp A→B at 2.5 h, 2 µM [12]: 15 nm/s
- Ratio IC50 (Homo sapiens [13]): 36
- Ratio IC50 (Homo sapiens [14]): 263
- pIC50 (Cytochrome P450 2C9): < 4.30
- half-life [15]: 1.1 h
- half-life at 0.1 µM [16]: 1.42 h
- Activity (Mus musculus [17]): Non-Toxic
- pIC50 [18]: 7.10
- Vd [19]: 4.53 L/kg
- pIC50 (Cytochrome P450 1A2): < 4.30
- pIC50 (Cytochrome P450 3A4): 4.62
- AUC(0-inf) [20]: 0.186 µg·h/mL
- pIC50 (NCI-H1975): 7.36
